According to publication PMC10851409 (ACS Omega, 2024):

Tests used:
[1] = biological target: T1, bovine serum albumin (BSA) (Bos taurus, UniProt P02769); test: UV–vis absorption titration of BSA; assay type: binding; details: pH 7.4; for Enthalpy ΔH / Entropy ΔS: from Kb at 298 and 308 K
Summary of the method: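 Peltier-thermostatted spectrophotometer, 1 cm quartz cell, 1 nm slit, spectra over 200–500 nm. BSA in PBS pH 7.4 titrated with test compound (2.46–22.22 μM) and read at 279 nm; ligand-alone absorbance also recorded. Run at 298 and 308 K. Kb taken from the […] of the Benesi–Hildebrand plot, A0/(A–A0) versus 1/[compound]; thermodynamic parameters derived from Kb at both temperatures.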

[2] = biological target: T1, bovine serum albumin (BSA); test: Steady-state fluorescence quenching of BSA; assay type: binding; details: for Number of binding sites n / Stern–Volmer constant Ksv / Bimolecular quenching rate parameter kq: 298 K; for Stern–Volmer constant Ksv: pH 7.4; for Bimolecular quenching rate parameter kq: τo = 10^–8 s; for Fluorescence quenching mechanism: BSA fluorescence, kq compared with 2.0 × 10^10 m^–1 s^–1
Summary of the method: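 BSA stock in PBS pH 7.4, with concentration set from absorbance (ε 43,824 M–1 cm–1); test compounds from DMSO stocks, 2.46–22.22 μM. Emission recorded in a 1.0 cm quartz cuvette at 298 K with excitation at 280 nm and 5 nm excitation/emission bandwidths. Stern–Volmer and modified Stern–Volmer plots analysed; kq calculated using τo of 10–8 s for native BSA.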

[3] = biological target: T1, bovine serum albumin (BSA); test: Time-resolved fluorescence decay of BSA; assay type: binding; details: 298 K; for α1 / α2 / α3 / τ1 / τ2 / τ3: triexponential fitting
Summary of the method: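 Time-correlated single-photon counting with pulsed nanosecond LED excitation at 280 nm, 298 K. Instrument response recorded with a scattering solution; 114 ps per channel. Decays fitted as a sum of exponentials by nonlinear least-squares reconvolution, with pre-exponential factors normalized to 1 and errors taken as three standard deviations. Fit judged by χ2 and weighted residuals; average lifetime from triexponential fits.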

Plasmodium falciparum = details: read-out: IC50 antiplasmodial; P. falciparum; cited from earlier work

T1 sequence (P02769 25-607): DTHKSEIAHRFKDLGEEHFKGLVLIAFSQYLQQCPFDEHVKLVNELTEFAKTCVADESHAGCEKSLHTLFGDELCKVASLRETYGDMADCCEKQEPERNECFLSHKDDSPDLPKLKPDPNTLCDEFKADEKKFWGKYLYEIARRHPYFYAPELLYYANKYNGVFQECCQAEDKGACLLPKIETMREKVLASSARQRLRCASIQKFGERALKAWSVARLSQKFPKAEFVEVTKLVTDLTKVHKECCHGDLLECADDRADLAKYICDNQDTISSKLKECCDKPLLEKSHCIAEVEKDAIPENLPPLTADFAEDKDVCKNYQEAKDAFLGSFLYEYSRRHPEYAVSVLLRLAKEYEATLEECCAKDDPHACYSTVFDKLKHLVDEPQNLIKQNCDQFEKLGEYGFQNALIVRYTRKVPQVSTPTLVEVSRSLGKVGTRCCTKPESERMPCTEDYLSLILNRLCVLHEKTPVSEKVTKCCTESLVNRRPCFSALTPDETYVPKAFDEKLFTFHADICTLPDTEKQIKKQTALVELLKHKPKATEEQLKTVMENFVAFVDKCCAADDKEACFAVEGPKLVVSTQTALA

Row | SMILES | Gibbs free energy ΔG ([1]; 298 K) | Gibbs free energy ΔG ([1]; 308 K) | Enthalpy ΔH [1] | Entropy ΔS [1] | Number of binding sites n [2] | Stern–Volmer constant Ksv [2] | Bimolecular quenching rate parameter kq [2] | Fluorescence quenching mechanism [2] | τavg (average fluorescence lifetime of BSA) ([3]; ligand 2.46 μm) | α1 ([3]; ligand 2.46 μm) [%] | α2 ([3]; ligand 2.46 μm) [%] | α3 ([3]; ligand 2.46 μm) [%] | τ1 ([3]; ligand 2.46 μm) | τ2 ([3]; ligand 2.46 μm) | τ3 ([3]; ligand 2.46 μm) | τavg (average fluorescence lifetime of BSA) ([3]; ligand 9.52 μm) | α1 ([3]; ligand 9.52 μm) [%] | α2 ([3]; ligand 9.52 μm) [%] | α3 ([3]; ligand 9.52 μm) [%] | τ1 ([3]; ligand 9.52 μm) | further results
1 | C[C@H]1C(=O)CC[C@@H]2[C@]1(C)CC[C@H]1[C@@]2(C)CC[C@@]2(C)[C@@H]3CC(C)(C)CC[C@]3(C)CC[C@]12C [friedelin] | –20.52 kJ mol^–1 | –19.22 kJ mol^–1 | –59.26 kJ mol^–1 | –0.13 kJ mol^–1 | 1 | 1.47 × 10^4 L mol^–1 | 1.47 × 10^12 | static quenching | 6.6 | 8.67 | 55.5 | 35.83 | 2.2687 | 5.696 | 7.962 | 6.7 | 13.49 | 84.08 | 2.43 | 2.6997 | τ2 ([3]; ligand 9.52 μm): 6.576; τ3 ([3]; ligand 9.52 μm): 14.2863; τavg (average fluorescence lifetime of BSA) ([3]; ligand 16.09 μm): 6.8; α1 ([3]; ligand 16.09 μm): 9.59%; α2 ([3]; ligand 16.09 μm): 86.56%; α3 ([3]; ligand 16.09 μm): 3.85%; τ1 ([3]; ligand 16.09 μm): 2.21; τ2 ([3]; ligand 16.09 μm): 6.354; τ3 ([3]; ligand 16.09 μm): 14.127; τavg (average fluorescence lifetime of BSA) ([3]; ligand 22.22 μm): 6.5; α1 ([3]; ligand 22.22 μm): 25.73%; α2 ([3]; ligand 22.22 μm): 71.9%; α3 ([3]; ligand 22.22 μm): 2.37%; τ1 ([3]; ligand 22.22 μm): 3.978; τ2 ([3]; ligand 22.22 μm): 7.1; τ3 ([3]; ligand 22.22 μm): 1.075; IC50 (Plasmodium falciparum): 7.2 µM
2 | CC(C)=CCc1c(O)c(CC=C(C)C)c2oc3c(O)ccc(O)c3c(=O)c2c1O [gartanin] | –24.28 kJ mol^–1 | –23.68 kJ mol^–1 | –42.16 kJ mol^–1 | –0.06 kJ mol^–1 | 1 | 2.57 × 10^4 L mol^–1 | 2.57 × 10^12 | static quenching | 6.2 | 26.45 | 67.78 | 5.77 | 2.971 | 6.871 | 0.8793 | 6.2 | 30.06 | 64.04 | 5.91 | 3.0512 | τ2 ([3]; ligand 9.52 μm): 6.967; τ3 ([3]; ligand 9.52 μm): 0.8022; τavg (average fluorescence lifetime of BSA) ([3]; ligand 16.09 μm): 6.1; α1 ([3]; ligand 16.09 μm): 28.92%; α2 ([3]; ligand 16.09 μm): 64.86%; α3 ([3]; ligand 16.09 μm): 6.22%; τ1 ([3]; ligand 16.09 μm): 2.945; τ2 ([3]; ligand 16.09 μm): 6.882; τ3 ([3]; ligand 16.09 μm): 0.8547; τavg (average fluorescence lifetime of BSA) ([3]; ligand 22.22 μm): 6.2; α1 ([3]; ligand 22.22 μm): 30.4%; α2 ([3]; ligand 22.22 μm): 60.86%; α3 ([3]; ligand 22.22 μm): 8.74%; τ1 ([3]; ligand 22.22 μm): 3.254; τ2 ([3]; ligand 22.22 μm): 7.004; τ3 ([3]; ligand 22.22 μm): 0.9952
